The values that follow come from ChEMBL document CHEMBL4270612, “Discovery of dual GyrB/ParE inhibitors active against Gram-negative bacteria” (Eur J Med Chem, 2018).

In brackets after ≈: the same amount, converted by molar mass.

Chain of DNA topoisomerase 4 subunit B (P20083 whole entry): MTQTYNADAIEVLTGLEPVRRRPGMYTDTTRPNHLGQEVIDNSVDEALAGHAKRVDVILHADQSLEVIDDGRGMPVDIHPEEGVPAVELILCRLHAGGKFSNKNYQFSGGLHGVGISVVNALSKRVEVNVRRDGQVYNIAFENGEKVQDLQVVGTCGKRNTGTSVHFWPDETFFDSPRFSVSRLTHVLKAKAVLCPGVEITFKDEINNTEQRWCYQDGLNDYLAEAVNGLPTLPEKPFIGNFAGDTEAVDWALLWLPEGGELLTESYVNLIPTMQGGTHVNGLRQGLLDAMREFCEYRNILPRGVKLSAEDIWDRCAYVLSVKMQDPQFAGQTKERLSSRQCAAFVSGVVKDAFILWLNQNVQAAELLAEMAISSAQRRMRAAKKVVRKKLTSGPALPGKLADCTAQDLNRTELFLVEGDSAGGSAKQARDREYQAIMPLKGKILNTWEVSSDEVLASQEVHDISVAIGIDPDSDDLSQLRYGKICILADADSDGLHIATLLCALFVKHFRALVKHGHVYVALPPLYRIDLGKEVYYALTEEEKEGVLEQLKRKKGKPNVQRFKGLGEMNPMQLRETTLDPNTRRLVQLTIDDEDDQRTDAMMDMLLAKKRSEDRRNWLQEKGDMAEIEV

The first series concerns the target DNA gyrase subunit B (Escherichia coli, UniProt P0AES6). The series can be described thus: Inhibition of Escherichia coli GyrB (1 to 220 residues) expressed in Escherichia coli BL21(DE3).
Conditions: not given
The term IC50 denotes the concentration that inhibits the measured activity by half. A high value points to a need for much substance. `CCNC(=O)Nc1cc(-c2nc(C(F)(F)F)cs2)c(-c2cc3ncccc3nc2N2CC3CCCC(C2)N3)cn1` showed an IC50 of 14 nM.
Regarding `CCNC(=O)Nc1cc(-c2nc(C(F)(F)F)cs2)c(-c2cc(C(=O)O)ccc2N2C3CCC2CN(C)C3)cn1`, 9 nM corresponded to half-maximal inhibition (IC50).

Another series concerns the target DNA topoisomerase 4 subunit B (Escherichia coli K-12, UniProt P20083). Kind of series: Inhibition of Escherichia coli ParE.
Conditions: not given
`CCNC(=O)Nc1cc(-c2nc(C(F)(F)F)cs2)c(-c2cc3ncccc3nc2N2CC3CCCC(C2)N3)cn1`: the IC50 worked out at 25 nM.
For the molecule `CCNC(=O)Nc1cc(-c2nc(C(F)(F)F)cs2)c(-c2cc(C(=O)O)ccc2N2C3CCC2CN(C)C3)cn1`, half-maximal inhibition (IC50) required 10 nM.

Another series has as its system Pseudomonas aeruginosa. The series can be described thus: Antibacterial activity against Pseudomonas aeruginosa PAO1 after 24 hrs by broth microdilution method. The format is functional. Conditions: PAO1, 24 h. The method in brief: (§1)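 Broth microdilution per CLSI. Bacterial suspension adjusted to 1×10^6 CFU/mL in cation-adjusted Mueller–Hinton broth and mixed 1:1 with 2-fold serial compound dilutions. Final DMSO 2.5% v/v. Plates incubated at 35 °C with shaking at 140 rpm for 24 h.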
In general terms: Dilution methods test growth across graded concentrations, often in twofold steps.
For `CCNC(=O)Nc1cc(-c2nc(C(F)(F)F)cs2)c(-c2cc3ncccc3nc2N2CC3CCCC(C2)N3)cn1`, the MIC was > 60 µg/mL.
`CCNC(=O)Nc1cc(-c2nc(C(F)(F)F)cs2)c(-c2cc(C(=O)O)ccc2N2C3CCC2CN(C)C3)cn1` had an MIC of 9 µg/mL (≈ 16.1 µM).

In the next series the test system is Pseudomonas aeruginosa. The series can be described thus: Antibacterial activity against Pseudomonas aeruginosa harboring MexABCDXY deletion mutant after 24 hrs by broth microdilution method. Type of series: functional.
Conditions: not given
Summed up:
(§2)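 Broth microdilution per CLSI. Bacterial suspensions adjusted to 1×10^6 CFU/mL in cation-adjusted Mueller–Hinton broth, mixed 1:1 with 2-fold serial compound dilutions (final DMSO 2.5% v/v). Incubation 35 °C, 140 rpm, 24 h.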
In the case of `CCNC(=O)Nc1cc(-c2nc(C(F)(F)F)cs2)c(-c2cc3ncccc3nc2N2CC3CCCC(C2)N3)cn1`, the MIC came out at 0.55 µg/mL (≈ 0.967 µM).
`CCNC(=O)Nc1cc(-c2nc(C(F)(F)F)cs2)c(-c2cc(C(=O)O)ccc2N2C3CCC2CN(C)C3)cn1` displayed an MIC of 4.46 µg/mL (≈ 7.96 µM).

The subject of the next series is Escherichia coli. Kind of series: Antibacterial activity against Escherichia coli after 24 hrs by broth microdilution method. The format is functional.
Conditions: not given
The method in brief:
as §1
In the case of `CCNC(=O)Nc1cc(-c2nc(C(F)(F)F)cs2)c(-c2cc3ncccc3nc2N2CC3CCCC(C2)N3)cn1`, the MIC worked out at 9.09 µg/mL (≈ 16 µM).
Same read-out and setting: the same measure for `CCNC(=O)Nc1cc(-c2nc(C(F)(F)F)cs2)c(-c2cc(C(=O)O)ccc2N2C3CCC2CN(C)C3)cn1`: 9 µg/mL (≈ 16.1 µM).

A further series has as its system Escherichia coli. Kind of series: Antibacterial activity against tolC deficient Escherichia coli after 24 hrs by broth microdilution method. Type of series: functional.
Conditions: not given
The method in brief:
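Broth microdilution per CLSI guidelines. Inoculum adjusted to 1×10^6 CFU/mL in cation-adjusted Mueller–Hinton broth, added 1:1 to 2-fold serial compound dilutions; final DMSO 2.5% v/v. Plates incubated 35 °C, 140 rpm, 24 h.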
The molecule `CCNC(=O)Nc1cc(-c2nc(C(F)(F)F)cs2)c(-c2cc3ncccc3nc2N2CC3CCCC(C2)N3)cn1` registered an MIC of 0.28 µg/mL (≈ 0.492 µM).
`CCNC(=O)Nc1cc(-c2nc(C(F)(F)F)cs2)c(-c2cc(C(=O)O)ccc2N2C3CCC2CN(C)C3)cn1`: the MIC was found to be 1.12 µg/mL (≈ 2 µM).

Test system in a further series: not listed separately
The series can be described thus: Dissociation constant, acidic pKa of compound by pH metric method.
Conditions: not given
The format is physicochemical. Summed up:
(§3)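 Potentiometric (pH-metric) titration on an automated titrator, Gold Standard pH metric assay, run in triplicate.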
The term pKa denotes the pH at which an ionisable group is half protonated. `CCNC(=O)Nc1cc(-c2nc(C(F)(F)F)cs2)c(-c2cc(C(=O)O)ccc2N2C3CCC2CN(C)C3)cn1`: the pKa amounted to 4.4.

Test system in another series: not listed separately
Kind of series: Dissociation constant, basic pKa of compound by pH metric method. Type of series: physicochemical.
Conditions: not given
The method in brief: as §3
The molecule `CCNC(=O)Nc1cc(-c2nc(C(F)(F)F)cs2)c(-c2cc(C(=O)O)ccc2N2C3CCC2CN(C)C3)cn1` came in with a pKa of 8.2.

Test system in the next series: not listed separately
The series can be described thus: Dissociation constant, pKa of compound by pH metric method. Type of series: physicochemical.
Conditions: not given
Summed up: as §3
With `CCNC(=O)Nc1cc(-c2nc(C(F)(F)F)cs2)c(-c2cc3ncccc3nc2N2CC3CCCC(C2)N3)cn1`, the pKa came to 9.2.

A further series concerns Acinetobacter baumannii. Kind of series: Antibacterial activity against Acinetobacter baumannii ARC3495 after 24 hrs by broth microdilution method. The format is functional. Conditions: ARC3495, 24 h. Summed up: as §1
As for `CC(C)(O/N=C(\C(=O)N[C@@H]1C(=O)N2C(C(=O)[O-])=C(C[n+]3ccccc3)CS[C@H]12)c1csc(N)n1)C(=O)O` [CEFTAZIDIME], the MIC was > 32 µg/mL.
Regarding `CC(=O)NC[C@H]1CN(c2ccc(N3CCOCC3)c(F)c2)C(=O)O1` [LINEZOLID], the MIC is > 64 µg/mL.

For another series, the system named is Klebsiella pneumoniae. The series can be described thus: Antibacterial activity against Klebsiella pneumoniae ARC1865 after 24 hrs by broth microdilution method. The format is functional. Conditions: ARC1865, 24 h. Summed up:
as §1
Molecule `CC(C)(O/N=C(\C(=O)N[C@@H]1C(=O)N2C(C(=O)[O-])=C(C[n+]3ccccc3)CS[C@H]12)c1csc(N)n1)C(=O)O` [CEFTAZIDIME] showed an MIC of 0.25 µg/mL (≈ 0.457 µM).
For the molecule `CC(=O)NC[C@H]1CN(c2ccc(N3CCOCC3)c(F)c2)C(=O)O1` [LINEZOLID], the MIC was > 64 µg/mL.

For the next series, the system named is Haemophilus influenzae. Kind of series: Antibacterial activity against Haemophilus influenzae ATCC 49247 after 24 hrs by broth microdilution method. The format is functional. Conditions: ATCC 49247, 24 h. Summed up: as §1
In the case of `CC(C)(O/N=C(\C(=O)N[C@@H]1C(=O)N2C(C(=O)[O-])=C(C[n+]3ccccc3)CS[C@H]12)c1csc(N)n1)C(=O)O` [CEFTAZIDIME], the MIC amounted to 0.25 µg/mL (≈ 0.457 µM).
With `CC(=O)NC[C@H]1CN(c2ccc(N3CCOCC3)c(F)c2)C(=O)O1` [LINEZOLID], the MIC worked out at 4 µg/mL (≈ 11.9 µM).

For the next series, the system named is Enterobacter cloacae. Kind of series: Antibacterial activity against Enterobacter cloacae ARC3528 after 24 hrs by broth microdilution method. Conditions: ARC3528, 24 h. The format is functional. The method in brief:
as §1
As to `CC(C)(O/N=C(\C(=O)N[C@@H]1C(=O)N2C(C(=O)[O-])=C(C[n+]3ccccc3)CS[C@H]12)c1csc(N)n1)C(=O)O` [CEFTAZIDIME], the MIC is > 32 µg/mL.
With `CC(=O)NC[C@H]1CN(c2ccc(N3CCOCC3)c(F)c2)C(=O)O1` [LINEZOLID], the MIC was > 64 µg/mL.

A further series relates to Staphylococcus aureus. The series can be described thus: Antibacterial activity against Staphylococcus aureus ATCC 29213 after 24 hrs by broth microdilution method. Conditions: ATCC 29213, 24 h. Type of series: functional. Summed up:
as §1
Molecule `CC(C)(O/N=C(\C(=O)N[C@@H]1C(=O)N2C(C(=O)[O-])=C(C[n+]3ccccc3)CS[C@H]12)c1csc(N)n1)C(=O)O` [CEFTAZIDIME] registered an MIC of 16 µg/mL (≈ 29.3 µM).

The next series has as its system Staphylococcus aureus. The series can be described thus: Antibacterial activity against Staphylococcus aureus ATCC 29213 after 24 hrs in presence of 2% human albumin by broth microdilution method. Conditions: ATCC 29213, 24 h. Type of series: functional.
For `CC(C)(O/N=C(\C(=O)N[C@@H]1C(=O)N2C(C(=O)[O-])=C(C[n+]3ccccc3)CS[C@H]12)c1csc(N)n1)C(=O)O` [CEFTAZIDIME], the MIC was determined as 16 µg/mL.

A further series concerns Staphylococcus aureus. The series can be described thus: Antibacterial activity against methicillin-resistant Staphylococcus aureus FQ-R after 24 hrs by broth microdilution method. The format is functional.
Conditions: not given
Summed up:
as §2
As to `CC(C)(O/N=C(\C(=O)N[C@@H]1C(=O)N2C(C(=O)[O-])=C(C[n+]3ccccc3)CS[C@H]12)c1csc(N)n1)C(=O)O` [CEFTAZIDIME], the MIC was > 32 µg/mL.
Molecule `CC(=O)NC[C@H]1CN(c2ccc(N3CCOCC3)c(F)c2)C(=O)O1` [LINEZOLID] came in with an MIC of 0.5 µg/mL (≈ 1.48 µM).

A further series concerns Staphylococcus aureus. The series can be described thus: Antibacterial activity against methicillin-resistant Staphylococcus aureus USA100 after 24 hrs by broth microdilution method. Conditions: USA100, 24 h. The format is functional. The method in brief: as §2
For the molecule `CC(C)(O/N=C(\C(=O)N[C@@H]1C(=O)N2C(C(=O)[O-])=C(C[n+]3ccccc3)CS[C@H]12)c1csc(N)n1)C(=O)O` [CEFTAZIDIME], the MIC is > 32 µg/mL.
Molecule `CC(=O)NC[C@H]1CN(c2ccc(N3CCOCC3)c(F)c2)C(=O)O1` [LINEZOLID] returned an MIC of 1 µg/mL (≈ 2.96 µM).

For another series, the system named is Streptococcus pyogenes. The series can be described thus: Antibacterial activity against Streptococcus pyogenes ARC838 after 24 hrs by broth microdilution method. As to conditions: ARC838, 24 h. Type of series: functional. Summed up:
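Broth microdilution per CLSI. Bacterial suspension adjusted to 1×10^6 CFU/mL in cation-adjusted Mueller–Hinton broth and mixed 1:1 with 2-fold serial compound dilutions. Plates incubated at 35 °C with shaking at 140 rpm for 24 h.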
As for `CC(=O)NC[C@H]1CN(c2ccc(N3CCOCC3)c(F)c2)C(=O)O1` [LINEZOLID], the MIC was 0.5 µg/mL (≈ 1.48 µM).

In the next series the test system is Streptococcus pneumoniae. The series can be described thus: Antibacterial activity against Streptococcus pneumoniae ATCC 49619 after 24 hrs by broth microdilution method. The format is functional. Conditions: ATCC 49619, 24 h. Summed up:
as §1
`CC(C)(O/N=C(\C(=O)N[C@@H]1C(=O)N2C(C(=O)[O-])=C(C[n+]3ccccc3)CS[C@H]12)c1csc(N)n1)C(=O)O` [CEFTAZIDIME] yielded an MIC of 0.5 µg/mL (≈ 0.915 µM).

The subject of another series is Enterococcus faecalis. Kind of series: Antibacterial activity against Enterococcus faecalis ATCC 29212 after 24 hrs by broth microdilution method. Type of series: functional. Conditions: ATCC 29212, 24 h. The method in brief: as §1
For the molecule `CC(C)(O/N=C(\C(=O)N[C@@H]1C(=O)N2C(C(=O)[O-])=C(C[n+]3ccccc3)CS[C@H]12)c1csc(N)n1)C(=O)O` [CEFTAZIDIME], the MIC was > 32 µg/mL.

Another series relates to Candida albicans. Kind of series: Antifungal activity against Candida albicans ATCC 90028 after 24 hrs by broth microdilution method. Conditions: ATCC 90028, 24 h. Type of series: functional.
`CC(C)(O/N=C(\C(=O)N[C@@H]1C(=O)N2C(C(=O)[O-])=C(C[n+]3ccccc3)CS[C@H]12)c1csc(N)n1)C(=O)O` [CEFTAZIDIME]: the MIC was > 32 µg/mL.
The same measure, in the same setting: then `CC(=O)NC[C@H]1CN(c2ccc(N3CCOCC3)c(F)c2)C(=O)O1` [LINEZOLID], with > 64 µg/mL.

Test system in another series: not listed separately
The series can be described thus: Growth inhibition of human A549 cells. Type of series: cell-based.
Conditions: not given
As usually defined, the GI50 is the concentration that inhibits growth by half. A low value points to greater sensitivity of the cells. On to `CCNC(=O)Nc1cc(-c2nc(C(F)(F)F)cs2)c(-c2cc3ncccc3nc2N2CC3CCCC(C2)N3)cn1`, for which the 50% growth inhibitory concentration (GI50) is > 50000 nM.
For `CCNC(=O)Nc1cc(-c2nc(C(F)(F)F)cs2)c(-c2cc(C(=O)O)ccc2N2C3CCC2CN(C)C3)cn1`, the 50% growth inhibitory concentration (GI50) was > 25000 nM.
